High-throughput results (PubChem BioAssay)
NALP3 yeast inh: NALP3 inflammasome inhibitors in reconstituted yeast, primary screen, luminescence, uHTS. hit rate 0.39% among 330,000. AID 2825, 2010. Yeast reconstituted NLRP3/ASC/caspase-1, beta-gal luminescence, 24 h. inhibition, % at 10 µM;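 active = inhibition of 50% or more; inactive = inhibition below 50%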;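 note: plate controls were induced DMSO wells for no effect and uninduced yeast grown without galactose for full effect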
UCH37 inh: inhibitors of human UCH37 deubiquitinase, primary screen, biochemical, Ub-AMC cleavage, fluorescence | Ubiquitin carboxyl-terminal hydrolase isozyme L5 (Homo sapiens), Q9Y5K5 | AID 588478, 2011 | inhibition, % (concentration not given with the values) | purified proteasome/UCH37 | hit rate 0.33% among 330,000;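 active = mean inhibition over replicate wells above about 20%, limit read from the data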;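 note: 0% = compound-free wells with enzyme and 100% = wells lacking proteasome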
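Material: Human UCH37 enzyme supplied as purified proteasome complex | Schedule: 30 min compound-proteasome preincubation then 25 min substrate reaction, room temperature | Detection: AMC fluorescence from Ub-AMC cleavage, excitation 355 nm, emission 460 nm | Benchmarks: Wells without proteasome as full block, compound-free enzyme plus substrate as uninhibited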
NALP1 yeast inh: NALP1 inflammasome inhibitors in reconstituted yeast, colorimetric, S. cerevisiae, triplicate retest. hit rate 0.61% among 280,000. inhibition, % at 10 µM. S. cerevisiae NALP1/ASC/caspase-1 growth, X-gal OD620, 72 h. AID 2071, 2009; in the data active = inhibition mostly above about 24%, no sharp cut-off; inactive = mostly below about 32%
ATG4B inh: ATG4B protease inhibitors, primary screen, biochemical, fluorescence, uHTS | hit rate 0.51% among 340,000 | inhibition, % at 8.33 µM | ATG4B cleavage of LC3-PLA2, NBD-HPC fluorescence, 1 h | Cysteine protease ATG4B (Homo sapiens), Q9Y4P1; in the data active = inhibition above about 40%
Target sequence (Q9Y4P1 whole entry, looked up): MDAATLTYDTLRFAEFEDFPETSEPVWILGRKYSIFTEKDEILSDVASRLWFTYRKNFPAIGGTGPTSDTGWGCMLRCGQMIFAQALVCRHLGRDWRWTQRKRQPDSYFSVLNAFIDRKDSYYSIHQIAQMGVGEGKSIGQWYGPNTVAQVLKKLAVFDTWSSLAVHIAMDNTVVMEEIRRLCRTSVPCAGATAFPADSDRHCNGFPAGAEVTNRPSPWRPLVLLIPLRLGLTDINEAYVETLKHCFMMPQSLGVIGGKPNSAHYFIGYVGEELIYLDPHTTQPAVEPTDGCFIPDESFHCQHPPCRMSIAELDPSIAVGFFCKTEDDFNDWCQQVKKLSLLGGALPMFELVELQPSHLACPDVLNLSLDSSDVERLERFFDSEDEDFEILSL
ALR inh: inhibitors of human ALR sulfhydryl oxidase, primary screen, biochemical, H2O2 detection, HRP-luminol luminescence, single point; FAD-linked sulfhydryl oxidase ALR (Homo sapiens), P55789; purified ALR, DTT oxidation; inhibition, % (no concentration beside the values); hit rate 3.8% among 290,000;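 active = mean replicate inhibition above about 79%, with every replicate also reaching it, limit read from the data; inconclusive = only one of the two criteria met; inactive = mean below limit and not every replicate reaching it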
Target sequence (P55789 whole entry, looked up): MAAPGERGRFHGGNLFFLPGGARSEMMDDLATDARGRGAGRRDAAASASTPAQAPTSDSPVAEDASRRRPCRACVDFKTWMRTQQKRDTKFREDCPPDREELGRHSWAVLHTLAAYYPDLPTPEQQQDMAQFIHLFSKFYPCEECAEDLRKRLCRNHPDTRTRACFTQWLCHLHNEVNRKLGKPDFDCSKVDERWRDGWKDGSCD
Calb FLC: C. albicans growth inhibition with fluconazole, primary screen, CaCi-2 strain, Alamar Blue fluorescence. hit rate 0.57% among 300,000. AID 1979, 2009. growth inhibition, % (no concentration beside the values). C. albicans CaCi-2 + fluconazole, 48 h;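 active = growth inhibition above about 58% in most replicates, limit read from the data, passing the limit was not always enough; inconclusive = exactly half the replicates above a set limit; inactive = most replicates below a set limit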;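 note: all wells also contain fluconazole at 8 µg/ml as a sub-toxic cotreatment; 0% = median of DMSO wells and 100% = median of geldanamycin control wells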
* hit, by the source's call; ? = inconclusive; · = no result given. Sampled rows, rich in hits. Any-hit rate of the full collection: about 4.8%.

SMILES | NALP3 yeast inh | UCH37 inh | NALP1 yeast inh | ATG4B inh | ALR inh | Calb FLC
CC(C)(C)C1CCC(=NNc2nc3ccccc3[nH]2)CC1 (centres undefined) | 20.7 | -8.8 | -5.1 | 8.3 | 98.0* | -3.1
CC(=NNC(=O)c1ccc(O)cc1)c1cccc([N+](=O)[O-])c1 | · | 2.3 | · | · | · | ·
CC1CC(Nc2ccccc2N)=CC(=O)O1 (centres undefined) | -17.7 | 0.8 | 2.5 | 9.9 | 86.4* | 4.5
CCCCC/C=C\C/C=C\C/C=C\C/C=C\CCCC(=O)O | · | · | · | · | 97.2* | ·
COc1cc(/C=C2\C(=N)N3N=C(C)SC3=NC2=O)cc(OC)c1OCCOc1ccccc1C | 35.1 | -88.4 | 17.8 | 11.7 | -2.0 | 1.3
COc1ccc(C(=O)CC(=O)c2ccc(C(C)(C)C)cc2)cc1 | · | · | · | -4.0 | · | ·
CN1C2CCC1CC(NC(=O)CSCc1ccc(Cl)cc1Cl)C2 (centres undefined) | 20.0 | 6.3 | 6.2 | 4.9 | 98.5* | 0.9
CN1CCN(C(c2ccc(C(F)(F)F)cc2)c2cc(Cl)c3cccnc3c2O)CC1 (centres undefined) | 39.1 | · | 26.6 | · | 10.2 | 99.6*
O=C(O)CCC(=NNC(=O)CNC(=O)C(c1ccccc1)c1ccccc1)c1ccccc1 | · | 2.8 | · | · | · | ·
CC1(C)CC(=O)C(C=Nn2cnc3ccccc3c2=O)=C(O)C1 | · | 7.2 | · | · | · | ·
O=C(NN=Cc1ccncc1)c1cccc(S(=O)(=O)N2CCCC2)c1 | · | 5.0 | · | · | · | ·
Cc1noc(NS(=O)(=O)c2ccc(NC(=O)CSc3nc4ccccc4s3)cc2)c1C | 12.8 | 5.1 | 8.5 | -15.1 | 99.4* | 31.9
CC1CCCC(C)N1N=Cc1cccc(Br)c1 (centres undefined) | · | 4.0 | · | · | · | ·
O=C1C2C(C(=O)N1N=Cc1cc(Br)cc([N+](=O)[O-])c1O)C1C=CC2C12CC2 (centres undefined) | · | 3.5 | · | · | · | ·
c1ccc(Nc2nc(NCC3CCCO3)c3ccccc3n2)cc1 (centres undefined) | 14.2 | -52.5 | 12.6 | 16.7 | -1.5 | ?
Cc1ccccc1C(=O)Nc1nnc(-c2ccc(F)cc2)o1 | 14.9 | 5.2 | -4.4 | -1.7 | · | 88.5*
Cc1[nH]n(C2=NCCS2)c(=O)c1N=Nc1ccccc1 | 20.6 | 11.4 | -3.5 | -22.4 | 92.2* | -16.6
CCOc1cc(/C=C2\NC(=O)NC2=O)cc([N+](=O)[O-])c1O | -26.2 | 21.0* | · | -0.9 | 88.3* | 7.8
COc1cc(OC)cc(C(=O)Nc2ccc(S(=O)(=O)Nc3cc(C)nc(C)n3)cc2)c1 | 15.1 | 2.4 | 23.0 | · | 85.2* | -3.2
CCn1c(SCC(=O)OCc2ccccc2)nc2c1c(=O)n(C)c(=O)n2C | 15.7 | 1.3 | 19.8 | -0.2 | 98.8* | 22.6
O=C(NCc1n[nH]c(=S)n1-c1ccc(Cl)c(Cl)c1)c1ccco1 | 0.2 | 2.2 | 14.5 | 5.9 | 85.4* | -2.6
CC(=NNC(=O)c1ccoc1C)c1cccc(NC(=O)C(F)(F)F)c1 | · | 6.4 | · | · | · | ·
CC(C)N=C1NN=C(c2cccs2)CS1 | 5.5 | 4.4 | 11.2 | -5.9 | 7.9 | -1.0
CN(CCCN1c2ccccc2CCc2ccccc21)CC(=O)c1ccc(Cl)cc1 | 46.6 | 4.3 | · | · | 98.0* | ·
O=C(O)CCc1[nH]c2ccccc2c1Sc1ccccc1 | -11.4 | 4.6 | -17.4 | 15.5 | 99.4* | 41.2
SMILES | NALP3 yeast inh | UCH37 inh | NALP1 yeast inh | ATG4B inh | ALR inh | Calb FLC
Cc1cc(C)n(N=Cc2ccc(C(C)C)cc2)c(=O)c1C#N | · | 5.3 | · | · | · | ·
COc1ccc(/C=C(/NC(=O)c2ccccc2)c2nc3ccccc3[nH]2)cc1OC | 15.4 | 5.0 | 6.8 | -8.0 | -1.7 | -0.6
O=C(O)c1ccc(CSc2nc3ccc(NC(=O)c4ccccc4C(=O)O)cc3s2)cc1 | 19.9 | 2.5 | -7.3 | 37.3 | 99.2* | 8.5
Cn1cnnc1SCC(=O)Nc1ccc(N2CCCCC2)cc1 | 21.6 | 1.7 | · | -1.0 | 98.7* | ·
CC(C)(C=NO)/[N+]([O-])=C/c1ccccc1 | · | 3.6 | · | · | · | ·
C=CCNc1nc(C(=O)OCC(=O)Nc2ccc(S(N)(=O)=O)cc2)cs1 | 14.7 | 3.8 | · | 0.2 | 98.3* | ·
C/C(=N\NC(=O)CCC(=O)Nc1ccc(C)c(C)c1)c1cccs1 | 16.4 | · | 8.5 | -11.3 | -2.4 | -1.4
Cc1cccc(N2C(=O)N3[C@H]4c5ccccc5OC[C@@H]4[C@@H](c4ccccc4)[C@@]3(C)C2=O)c1 | 1.1 | 26.2* | · | 5.4 | 1.3 | ·
CCOC(=O)c1cc(-c2ccc(/C=C3/C(=O)NC(=O)C(C#N)=C3C)o2)ccc1Cl | 18.4 | 22.1* | -9.3 | 35.7 | -20.3 | 26.1
CC1=CC(C)(C)N(S(=O)(=O)c2ccc(C)cc2)c2cc(C)ccc21 | 2.9 | 6.4 | 13.1 | 3.1 | -7.5 | -12.1
COc1ccc(-n2ccnc(SCC(=O)NC3CCCC3)c2=O)cc1 | 13.1 | -22.2 | 20.7 | 1.1 | 51.2 | 4.2
COc1ccc(C=NS(=O)(=O)CCc2ccccc2)c(OC)c1 | · | 1.5 | · | · | · | ·
CC(=NNC(=O)C1CCCN1C(=O)c1ccc([N+](=O)[O-])cc1)c1ccc(Br)cc1 (centres undefined) | · | 3.6 | · | · | · | ·
Cc1ccc(Cn2ccc(=O)c(OCc3c(Cl)cccc3Cl)c2C)cc1 | 5.2 | 24.9* | 7.6 | -5.3 | 9.1 | -3.1
CCN(CC)C(=O)Oc1ccc(Cl)c2cccnc12 | 14.2 | -4.9 | 0.8 | -1.7 | · | -2.8
CCN(CC)CCNC(=O)CS(=O)Cc1nc(-c2ccc(C)cc2)oc1C (centres undefined) | -18.9 | -0.2 | 6.3 | -1.8 | 99.3* | -16.4
COC(=O)c1[nH]c2c(c1C)C(=O)CCC2 | 8.1 | -1.3 | 33.4* | -4.0 | · | -11.2
COC(=O)CC(N)c1ccc(OC)c2ccccc12 (centres undefined) | 25.3 | 1.0 | 36.1* | -13.2 | -3.6 | -0.7
C=CCn1c(SCC(=O)Nc2ccccc2OC)nc(O)c(CC)c1=O | -1.5 | 3.6 | -0.8 | -2.7 | · | -6.8
O=C(NN=Cc1cn(Cc2ccccc2)c2ccccc12)c1cc(O)cc(O)c1 | · | -9.1 | · | · | · | ·
CCOc1ccc(S(=O)(=O)Nc2ccc(C(=O)N/N=C(\C)c3ccc(-n4ccnc4)cc3)cc2)cc1 | 2.3 | · | 34.9* | -18.1 | · | 1.7
CCN(CC)c1ccc(NC(=O)CN2CCN(CC(=O)Nc3ccc(F)cc3)CC2)cc1 | 7.3 | 1.1 | -1.0 | 4.6 | 98.5* | ·
COc1ccccc1N(Cc1ccccc1)S(=O)(=O)c1cc(C(=O)O)ccc1Cl | 12.8 | -0.2 | -20.3 | -8.6 | 92.1* | 2.0
Clc1nc(-c2cccnc2)nc2scc(-c3ccccc3)c12 | -2.2 | 0.2 | 13.8 | 3.9 | 96.7* | 39.5
CNC(=O)N(O)C1N(N=Cc2ccccc2F)C(=S)SC1(C)C (centres undefined) | · | 6.8 | · | · | · | ·
COc1ccc(C=NNC(=O)c2ccc(Cl)cc2)cc1Cn1cc(Cl)cn1 | · | 0.6 | · | · | · | ·
CN(C)c1ccc(NC(=O)c2cccc(N3C(=O)C4C5C=CC(C5)C4C3=O)c2)cc1 (centres undefined) | 9.2 | 1.7 | 0.6 | 8.8 | 99.2* | 26.3
